The list is not random: actives were taken first. Their share in the collection is about 3.2%.
NR2E3 ag-1 = activates human photoreceptor nuclear receptor NR2E3 | GST-NR2E3/biotin-RetCOR TR-FRET, 1536-well | inhibition of corepressor binding, % at 4.78 µM | hit rate 0.12% among 320,000 | AID 2300;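 active means percent inhibition above the cutoff of mean plus 3 SD of all tested compounds, set per screening campaign, cut at about 20% in these data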;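 further: 0% = DMSO wells and 100% = biotin wells as full block of FRET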
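Test system: GST-NR2E3 and biotin-RetCOR proteins | Quantity: 1.35 nM GST-tagged NR2E3 final | Medium: Tris pH 7.5 | Also added: 7 nM biotin-RetCOR | Dosing: Compound at 4.8 µM, single dose | Timing: 5 h at 4 °C | Detection: Time-resolved FRET | Read-out basis: Percent inhibition | Benchmarks: Biotin wells as high control, 0.6% DMSO wells as low control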
NR2E3 ag-2 = agonists of human NR2E3 nuclear receptor; inhibition of corepressor binding, % at 3.98 µM; CHO-S Gal4-NCOR/VP16-NR2E3 two-hybrid, luciferase; hit rate 0.35% among 360,000; Q9Y5X4; AID 602229;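 active means inhibition above the mean of all tested compounds plus 3 SD, cut at about 70% in these data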;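 further: 0% = DMSO with NR2E3 transfected cells and 100% = cells lacking NR2E3 construct; higher means lower luciferase signal from less NR2E3 corepressor binding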
DAX1 inh-1 = inhibitors of DAX1 repression of SF-1 activated StAR promoter. inhibition, % at 6.8 µM. HEK293T StAR-luciferase reporter, SF-1/DAX-1 repression relief. hit rate 1.1% among 370,000;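 active means inhibition above the mean over all tested compounds plus 3 SD, cut at about 3.6% in these data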;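 further: 0% = DAX-1 cells with DMSO and 100% = cells lacking DAX-1 with DMSO; higher inhibition means more luminescence from relief of DAX-1 repression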
GASC-1 inh = blocks human GASC-1 demethylase activity. Q9H3R0. GST-JMJD2C(1-420) H3K9me3 demethylation, DELFIA europium. inhibition, % at 2.35 µM. hit rate 0.069% among 330,000;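 active means more than half of a compound's replicate wells show inhibition beyond 50%, single wells judged on their own value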;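 further: signal counts dimethyl H3K9 product captured on neutravidin plate; 0% = median of DMSO wells and 100% = 0.3 times that DMSO median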
Target sequence (Q9H3R0 1-420 limits assumed): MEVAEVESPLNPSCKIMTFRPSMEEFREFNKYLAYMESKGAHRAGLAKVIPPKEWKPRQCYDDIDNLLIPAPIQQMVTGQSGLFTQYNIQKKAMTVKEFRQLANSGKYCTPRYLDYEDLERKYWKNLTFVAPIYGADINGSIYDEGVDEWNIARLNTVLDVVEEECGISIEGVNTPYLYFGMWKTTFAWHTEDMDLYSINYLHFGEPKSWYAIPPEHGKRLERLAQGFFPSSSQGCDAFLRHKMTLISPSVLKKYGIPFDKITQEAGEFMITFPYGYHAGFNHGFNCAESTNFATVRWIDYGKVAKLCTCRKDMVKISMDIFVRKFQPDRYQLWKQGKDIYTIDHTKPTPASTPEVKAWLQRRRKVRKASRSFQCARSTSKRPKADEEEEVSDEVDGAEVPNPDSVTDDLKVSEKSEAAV
SMARCA2 act = increases SMARCA2 function in MMTV reporter cells; MG213 cells, MMTV-luciferase reporter, dexamethasone, overnight; activation, % at 9.1 µM; hit rate 1% among 370,000; AID 652017; in the data active means activation above about 7.8%;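 further: 0% = vehicle wells and 100% = reference activator wells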
DAX1 inh-2 = inhibits human nuclear receptor DAX1. hit rate 0.99% among 340,000. HEK293 Gal4-DAX1 luciferase reporter, luminescence. inhibition, % at 6.75 µM. P51843;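 active means inhibition above the mean over all tested compounds plus 3 SD, cut at about 4.2% in these data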;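 further: 0% = DAX1-transfected cells with DMSO and 100% = empty-vector control cells with DMSO; inhibition shows as a rise in luminescence from relieved DAX1 repression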
Target sequence (P51843 207-470 limits assumed): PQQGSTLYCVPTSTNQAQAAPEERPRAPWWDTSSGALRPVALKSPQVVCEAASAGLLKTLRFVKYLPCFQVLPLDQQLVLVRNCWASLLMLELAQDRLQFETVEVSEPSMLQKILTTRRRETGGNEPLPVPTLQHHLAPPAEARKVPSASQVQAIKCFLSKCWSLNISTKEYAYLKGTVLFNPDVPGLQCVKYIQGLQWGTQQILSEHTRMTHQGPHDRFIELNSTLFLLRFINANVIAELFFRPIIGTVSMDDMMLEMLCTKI
DAX1 inh confirm = NR0B1 (human) inhibition, confirmation. shares compounds with DAX1 inh-1. AID 652134. HEK293T StAR-promoter luciferase reporter, SF-1/DAX-1 repression. hit rate 87% among 2,400. inhibition, % at 6.8 µM;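 active means inhibition above the average of every tested compound plus 3 SD, cut at about 3.8% in these data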;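 further: 0% = DAX-1 cells with DMSO and 100% = no DAX-1 control cells with DMSO; active compounds raise luminescence by relieving repression of the StAR reporter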
SF1 mutant ctr = nonselective inhibitor or artifact in SF-1 mutant DAX1 counter-screen; AID 652136; hit rate 78% among 2,400; inhibition, % at 6.8 µM; HEK293 StAR-luciferase, SF-1 AF2 mutant, luminescence; shares compounds with DAX1 inh-1;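 active means inhibition above the mean of all tested compounds plus 3 SD, cut at about 3% in these data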;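 further: 0% = DAX-1 transfected cells with DMSO and 100% = cells without DAX-1 with DMSO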
* = called active by the depositor; · = not tested or not shown.

SMILES	NR2E3 ag-1	NR2E3 ag-2	DAX1 inh-1	GASC-1 inh	SMARCA2 act	DAX1 inh-2	DAX1 inh confirm	SF1 mutant ctr
Cc1cccc(-n2ncc3c(NC4CCCCC4)ncnc32)c1	3	-140	6.8*	0	2	1	13*	7.5*
Cc1ccc(NC(=O)NCCN2C(=O)C3C4C=CC(C4)C3C2=O)cc1 (stereo not drawn)	1	-74	5.1*	0	3	5.8*	13*	6.1*
CCN(C[C@@H]1[C@@H](c2ccccc2)[C@H](CO)N1S(C)(=O)=O)C(=O)C1CCC1	·	·	1	·	-3	·	·	·
Cc1cccc(-n2ncc3c(NCc4cccnc4)ncnc32)c1	3	-85	4.7*	-2	2	2	8.1*	4.2*
COC(=O)c1nn(-c2ccc3c(c2)CCN3C(C)=O)cc1O	2	-60	1	-1	-5	-5	·	·
O=[N+]([O-])c1cccc(-c2cn3nc(-c4ccccc4)c(-c4ccccc4)nc3n2)c1	-1	9	0	-1	-6	-1	·	·
O=C(Nc1c(C(=O)N2CCC(N3CCCCC3)CC2)oc2ccccc12)c1ccc(F)cc1	0	4	8.1*	12	-1	0	7.6*	3
CN(C)c1ccc(CNc2nc3ccccc3n2C)cc1	·	-116	4.8*	·	-2	2	8.6*	6.9*
CCN(C1CCCCC1)S(=O)(=O)c1ccc(OC)c(C)c1	3	-4	-1	0	1	0	·	·
COC(=O)c1ccc2nc(-c3ccc4c(c3)OCO4)cn2c1	-4	-181	10*	-34	5	-3	8.9*	0
Cc1n[nH]c(=S)n1/N=C/c1ccc(OCc2ccc(Cl)cc2)cc1	1	-122	1	-3	0	3	·	·
O=C(NCC1CCCCC1)c1ccc2nc([C@H]3C[C@H](O)[C@@H](CO)O3)[nH]c2c1	·	0	0	·	0	·	·	·
COC(=O)c1nnn(-c2nonc2N)c1COc1ccc(C=O)cc1OC	-2	-7	1	31	-1	-1	·	·
Nc1nc(-c2ccc(-c3ccccc3)cc2)cs1	-1	-88	6.3*	1	3	1	10*	6.8*
Cc1ccc(C(=O)N2CCC(Oc3cccnc3)CC2)cc1	·	·	0	·	-2	·	·	·
Nc1nc(-c2ccc3ccccc3c2)cs1	4	-136	12*	-3	2	1	9.9*	7.5*
Cn1c(NCc2ccccc2Cl)nc2ccccc21	-4	-98	6.5*	3	4	8.2*	9.7*	5.9*
CCc1ccccc1N(CC)C(=O)CCc1nc(-c2ccc(C)cc2)no1	1	-2	-1	19	-1	-1	·	·
N/C(=N\OC(=O)c1ccccc1Cl)c1ccccn1	2	-79	3	-2	-4	-4	·	·
COc1ccccc1Nc1nnc(SCC2CCCCO2)s1 (stereo not drawn)	-3	-141	5.7*	-8	-1	-1	4.5*	1
O=C(NC(=S)Nc1cc([N+](=O)[O-])ccc1O)c1ccc2c(c1)OCO2	4	-116	10.0*	4	7	1	16*	7.4*
COc1cc2c(cc1OC)C(c1cc3cc4c(cc3[nH]c1=O)OCO4)N(C(=O)C1CC1)CC2 (stereo not drawn)	0	-4	1	-4	-2	-1	·	·
OC[C@H]1O[C@@H](c2nc3ccc(-c4nc(-c5cccs5)no4)cc3[nH]2)C[C@@H]1O	·	-114	4.8*	·	4	·	10*	8.7*
Cn1c(CCc2ccc(N)cc2)nc2ccccc21	-1	-103	6.1*	2	4	3	9.5*	5.0*
N/C(=N\OC(=O)CSc1ccccc1)c1ccccn1	-1	-90	7.0*	-10	5	2	5.3*	4.7*
SMILES	NR2E3 ag-1	NR2E3 ag-2	DAX1 inh-1	GASC-1 inh	SMARCA2 act	DAX1 inh-2	DAX1 inh confirm	SF1 mutant ctr
O=S1(=O)c2ccc(Br)cc2OC[C@H](Cc2ccccc2)N1Cc1cn(CCC2OCCO2)nn1	·	·	-1	·	-1	·	·	·
Cc1ccccc1-c1nnc2n1N=C(c1ccc(O)c(O)c1)CS2	·	·	5.2*	·	-2	·	21*	-7
O=C(COC(=O)c1ccccc1-n1cnnn1)c1ccc(F)cc1	-4	-30	7.7*	6	5	3	7.5*	5.6*
CC(C)(C)NC(=O)NC(=O)COc1ccc(Br)cc1Br	3	-175	7.5*	6	2	2	18*	6.0*
CC[n+]1c(C)cc2c(sc3ccccc32)c1C	·	-3	-1	·	-5	1	·	·
COc1ccc(-c2cc3ccccc3c(=O)o2)cc1	·	-94	7.7*	·	4	·	13*	6.6*
O=C(NNCc1ccccc1)c1ccccc1	·	-99	6.1*	·	1	3	13*	5.8*
COc1cc(OC)cc(C(=O)Oc2c(CN3CCOCC3)cc(Cl)c3cccnc23)c1	-2	-16	0	-15	-2	-1	·	·
Cn1ccc(C(=O)NC(=S)Nc2ccc([N+](=O)[O-])cc2O)n1	·	-119	8.3*	10	3	2	10*	5.8*
COc1ccc(Cl)cc1C(=O)NCCN(C)C	0	-6	1	-1	-3	-1	·	·
N/C(=N\OC(=O)COc1ccccc1Cl)c1ccccn1	-2	-136	5.9*	-3	6	0	12*	8.5*
O=[N+]([O-])c1ccccc1C=NNc1ccccc1	·	-38	1	·	7	-1	·	·
Cc1cccc(-n2ncc3c(N4CCCC4)ncnc32)c1	0	-144	7.4*	4	7	-1	16*	6.9*
NC(=O)c1sc2nc(-c3cccs3)ccc2c1N	-3	-116	1	2	6	1	·	·
Cc1ccc(-c2cnc3c(Cl)c(C)nn3c2)cc1	3	-124	6.6*	-47	2	3	0	-5
O=C(CN(C(=O)c1csnn1)c1ccc(F)cc1)NCCc1ccccc1	-4	-28	0	7	0	0	·	·
O=C(NCc1ccco1)c1c2c(nc3ccccc13)CCC2	1	-19	0	-1	2	3	·	·
CN(C)c1ccc(C(=S)NCc2ccco2)cc1	-1	-103	5.2*	-17	5	-2	11*	5.6*
CCCN1CC(=O)N2[C@H](C[C@@]3(n4ccc5ccccc54)c4ccccc4N(S(=O)(=O)c4ccccc4)[C@@H]23)C1=O	·	·	0	·	2	·	·	·
Cc1ccc(-c2cnc3cc(C)nn3c2)cc1	2	-159	9.7*	0	5	-1	11*	5.2*
COc1cc([N+](=O)[O-])ccc1NC(=S)NNC(=O)c1ccc2c(c1)OCO2	1	5	0	-2	0	0	·	·
COCCN(C(=O)COC(=O)CCc1ccccc1)c1c(N)n(Cc2ccccc2)c(=O)[nH]c1=O	·	9	1	·	-3	0	·	·
